ChEMBL document CHEMBL1151475, “Thiopurine drugs azathioprine and 6-mercaptopurine inhibit Mycobacterium paratuberculosis growth in vitro” (2008)

Tests used:
[1] = test system: Mycobacterium avium subsp. paratuberculosis; assay: Antituberculosis activity against Mycobacterium paratuberculosis ATCC 19698 isolated from bovine assessed as lowest drug level producing inhibition at 10^6 CFU of inoculum by MGIT 960 susceptibility test; format: functional
Procedure, shortened: (§1)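 M. paratuberculosis ATCC 19698 at 10^6 CFU per MGIT ParaTB tube in duplicate, drugs at final 1.0–64.0 μg/ml, 37°C in MGIT 960. Inhibition is the lowest concentration whose time to detection exceeds the 1:100 diluted-inoculum solvent control. No detectable growth means the tube never signals positive through 56 days.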

[2] = test system: Mycobacterium avium subsp. paratuberculosis; assay: Antituberculosis activity against Mycobacterium paratuberculosis ATCC 19698 isolated from bovine assessed as minimum drug level resulting in no detectable growth at 10^6 CFU of inoculum after 56 days by MGIT 960 susceptibility test; format: functional; procedure, shortened: as §1
[3] = test system: Mycobacterium avium subsp. paratuberculosis; assay: Antituberculosis activity against Mycobacterium paratuberculosis ATCC 19698 isolated from bovine assessed as lowest drug level producing inhibition at 10^6 CFU of inoculum by agar counting method; format: functional
Procedure, shortened: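 ATCC 19698 at 10^6 CFU was exposed to drug (1.0–64.0 μg/ml) in MGIT ParaTB medium at 37°C. Aliquots taken at 3 and 5 days were centrifuged, resuspended in PBS and declumped with glass beads. Serial dilutions were plated in quadruplicate on 7H10/OADC/mycobactin J and counted after 8 weeks. Inhibition is the lowest concentration giving a 2 log10 (99%) CFU reduction.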

[4] = test system: Mycobacterium avium subsp. paratuberculosis; assay: Antituberculosis activity against Mycobacterium paratuberculosis UCF-5 isolated from Crohn's disease patient assessed as minimum drug level required for inhibition by MGIT 960 susceptibility test; format: functional
Procedure, shortened: (§2)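 10^5 to 10^6 CFU from single-cell suspensions inoculated in duplicate into MGIT ParaTB medium with supplement and egg yolk. Drugs were at final 0.5–64.0 μg/ml, with 128.0 μg/ml added for some strains. Tubes were incubated at 37°C in MGIT 960. Inhibition is the lowest concentration giving a time to detection longer than a drug-free 1:100 inoculum control. Killing is no positive signal through 56 days.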

[5] = test system: Mycobacterium avium subsp. paratuberculosis; assay: Antituberculosis activity against Mycobacterium paratuberculosis B238 isolated from bovine assessed as minimum drug level required for inhibition by MGIT 960 susceptibility test; format: functional; procedure, shortened: as §2
Mycobacterium avium [6] = assay: Antituberculosis activity against Mycobacterium avium ATCC 35712 isolated from chicken assessed as minimum drug level required for killing after 56 days by MGIT 960 susceptibility test; format: functional; procedure, shortened: as §2
[7] = test system: Mycobacterium avium subsp. paratuberculosis; assay: Antituberculosis activity against Mycobacterium paratuberculosis UCF-7 isolated from Crohn's disease patient assessed as colony counts at 4 ug after 12 days by MGIT 960 susceptibility test; format: functional
[8] = test system: Mycobacterium avium subsp. paratuberculosis; assay: Antituberculosis activity against Mycobacterium paratuberculosis UCF-4 isolated from Crohn's disease patient assessed as minimum drug level required for inhibition by MGIT 960 susceptibility test; format: functional; procedure, shortened: as §2
[9] = test system: Mycobacterium avium subsp. paratuberculosis; assay: Antituberculosis activity against Mycobacterium paratuberculosis B236 isolated from bovine assessed as minimum drug level required for inhibition by MGIT 960 susceptibility test; format: functional; procedure, shortened: as §2
[10] = test system: Mycobacterium avium subsp. paratuberculosis; assay: Antituberculosis activity against Mycobacterium paratuberculosis UCF-7 isolated from Crohn's disease patient assessed as colony counts at 2 ug after 12 days by MGIT 960 susceptibility test; format: functional
Mycobacterium avium [11] = assay: Antituberculosis activity against Mycobacterium avium ATCC 35712 isolated from chicken assessed as minimum drug level required for inhibition by MGIT 960 susceptibility test; format: functional; procedure, shortened: as §2
[12] = test system: Mycobacterium avium subsp. paratuberculosis; assay: Antituberculosis activity against Mycobacterium paratuberculosis UCF-7 isolated from Crohn's disease patient assessed as minimum drug level required for killing after 56 days by MGIT 960 susceptibility test; format: functional; procedure, shortened: as §2
[13] = test system: Mycobacterium avium subsp. paratuberculosis; assay: Antituberculosis activity against Mycobacterium paratuberculosis UCF-7 isolated from Crohn's disease patient assessed as minimum drug level required for inhibition by MGIT 960 susceptibility test; format: functional; procedure, shortened: as §2
[14] = test system: Mycobacterium avium subsp. paratuberculosis; assay: Antituberculosis activity against Mycobacterium paratuberculosis ATCC 19698 isolated from bovine assessed as viability after 5 to 8 days by standard plate count method
[15] = test system: Mycobacterium avium subsp. paratuberculosis; assay: Antituberculosis activity against Mycobacterium paratuberculosis B238 isolated from bovine assessed as minimum drug level required for killing after 56 days by MGIT 960 susceptibility test; format: functional; procedure, shortened: as §2
[16] = test system: Mycobacterium avium subsp. paratuberculosis; assay: Antituberculosis activity against Mycobacterium paratuberculosis B213 isolated from bovine assessed as minimum drug level required for killing after 56 days by MGIT 960 susceptibility test; format: functional; procedure, shortened: as §2
[17] = test system: Mycobacterium avium subsp. paratuberculosis; assay: Antituberculosis activity against Mycobacterium paratuberculosis UCF-4 isolated from Crohn's disease patient assessed as minimum drug level required for killing after 56 days by MGIT 960 susceptibility test; format: functional; procedure, shortened: as §2
[18] = test system: Mycobacterium avium subsp. paratuberculosis; assay: Antituberculosis activity against Mycobacterium paratuberculosis JTC303 isolated from bovine assessed as minimum drug level required for inhibition by MGIT 960 susceptibility test; format: functional; procedure, shortened: as §2
[19] = test system: Mycobacterium avium subsp. paratuberculosis; assay: Antituberculosis activity against Mycobacterium paratuberculosis B236 isolated from bovine assessed as minimum drug level required for killing after 56 days by MGIT 960 susceptibility test; format: functional; procedure, shortened: as §2
[20] = test system: Mycobacterium avium subsp. paratuberculosis; assay: Antituberculosis activity against Mycobacterium paratuberculosis UCF-5 isolated from Crohn's disease patient assessed as minimum drug level required for killing after 56 days by MGIT 960 susceptibility test; format: functional; procedure, shortened: as §2
[21] = test system: Mycobacterium avium subsp. paratuberculosis; assay: Antituberculosis activity against Mycobacterium paratuberculosis JTC303 isolated from bovine assessed as minimum drug level required for killing after 56 days by MGIT 960 susceptibility test; format: functional; procedure, shortened: as §2
[22] = test system: Mycobacterium avium subsp. paratuberculosis; assay: Antituberculosis activity against Mycobacterium paratuberculosis B213 isolated from bovine assessed as minimum drug level required for inhibition by MGIT 960 susceptibility test; format: functional; procedure, shortened: as §2

In the case of Nc1ccc(S(=O)(=O)Nc2ccccn2)cc1 [SULFAPYRIDINE], the Activity [1] is reported as over 64 µg/mL, the Activity [2] is reported as over 64 µg/mL and the Activity [3] is reported as over 64 µg/mL.
Compound CO[C@H]1/C=C/O[C@@]2(C)Oc3c(C)c(O)c4c(O)c(c(/C=N/N5CCN(C)CC5)c(O)c4c3C2=O)NC(=O)/C(C)=C\C=C\[C@H](C)[C@H](O)[C@@H](C)[C@@H](O)[C@@H](C)[C@H](OC(C)=O)[C@@H]1C [RIFAMPIN] has an Activity [1] of 2 µg/mL, an Activity [2] of over 64 µg/mL and an Activity [3] of 2 µg/mL.
Work on O=C(O)c1cn(C2CC2)c2cc(N3CCNCC3)c(F)cc2c1=O [CIPROFLOXACIN] yielded an Activity [4] of 2 µg/mL, an Activity [5] of 4 µg/mL and an Activity (Mycobacterium avium [6]) of 64 µg/mL. The Activity [1] was 1 µg/mL, the log10CFU/ml [7] was 0.76 and the Activity [8] was 1 µg/mL. The Activity [9] was 4 µg/mL, the log10CFU/ml [10] was 1.98 and the Activity (Mycobacterium avium [11]) was 16 µg/mL. It also gave an Activity [12] of 4 µg/mL, an Activity [13] of 1 µg/mL and a log10CFU/ml [14] of 1. It also gave an Activity [15] of 16 µg/mL, an Activity [2] of 32 µg/mL and an Activity [16] of 16 µg/mL. For the same compound, the Activity [17] was 4 µg/mL, the Activity [18] was 2 µg/mL and the Activity [19] was 16 µg/mL. The Activity [20] was 4 µg/mL, the Activity [21] was 8 µg/mL and the Activity [3] was 1 µg/mL. The Activity [22] was 4 µg/mL.
In the case of CCn1cc(C(=O)O)c(=O)c2ccc(C)nc21 [NALIDIXIC ACID], the Activity [1] is reported as over 64 µg/mL, the Activity [2] is reported as over 64 µg/mL and the Activity [3] is reported as over 64 µg/mL.
